Data from ChEMBL document CHEMBL4433227, “Enhancing the ligand efficiency of anti-HIV compounds targeting frameshift-stimulating RNA” (Bioorg Med Chem, 2019).
The source made the active and inactive calls. The rule behind the calls is not given here.

Assays:
[1] = tested on: Human immunodeficiency virus 1; assay: Binding affinity to HIV-1 FSS RNA at 2 uM dialyzed up to 36 hrs by HPLC analysis
Method in brief: (§1)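 RNAs refolded at 2.5 μM in PBS with 1 mM EDTA (25 °C, 90 °C, then 27 °C). Tubes (3500 MWCO) held 200 μL of RNA, in duplicate, with an RNA-free control tube. Dialysis against 2.0 μM compound in PBS for 36 h. Compound concentration inside the tubes measured by HPLC.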

[2] = (§2) Competitive binding affinity to HIV-1 FSS RNA assessed as dissociation constant in presence of bulk yeast tRNA by SPR assay; design: species or system Human immunodeficiency virus 1
[3] = tested on: Human immunodeficiency virus 1; assay: Binding affinity to HIV-1 FSS RNA assessed as association rate constant by SPR assay
Method in brief: (§3)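 Compounds injected in HBS at 80 μL/min for 1 min, at least two injections per concentration. Each curve fit to a 1:1 Langmuir model, using the two lowest fittable concentrations. Kinetic constants averaged.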

[4] = tested on: Human immunodeficiency virus 1; assay: Binding affinity to HIV-1 FSS RNA assessed as dissociation rate constant by SPR assay; method in brief: as §3
[5] = Binding affinity to HIV-1 FSS RNA assessed as dissociation constant by SPR assay; design: species or system Human immunodeficiency virus 1; method in brief: as §3
Homo sapiens [6] = species on record: Homo sapiens; assay: Binding affinity to human IRF5 RNA at 2 uM dialyzed up to 36 hrs by HPLC analysis; method in brief: as §1
Homo sapiens [7] = species on record: Homo sapiens; assay: Binding affinity to human BDNF RNA at 2 uM dialyzed up to 36 hrs by HPLC analysis; method in brief: as §1
[8] = tested on: Human immunodeficiency virus 1; assay: Antiviral activity against HIV1 3B infected in human MT2 cells assessed as reduction in p24 Gag protein production at 25 uM on day 6 post infection by ELISA relative to control; type: functional; design: scale not given: the % may be the effect or the level left
[9] = Cytotoxicity against human HEK293FT cells assessed as reduction in viability at < 40 uM after 24 hrs by WST1 assay; type: cell-based
Method in brief: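 HEK293FT cells, 2.5×10^4/well in triplicate, grown in DMEM with 10% FBS and 1% pen-strep at 37 °C. After 4 h adherence, compound dilutions added for 24 h. WST-1 then added for 1 h and the signal read on a plate reader. Mitochondrial activity taken as the metabolic read-out.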

[10] = tested on: Human immunodeficiency virus; assay: Binding affinity to HIV frameshift-stimulating RNA assessed as upregulation of HIV p160 Gag-pol protein expression by Western blot analysis
[11] = tested on: Human immunodeficiency virus 1; assay: Antiviral activity against HIV1 3B infected in human MT2 cells assessed as reduction in p24 Gag protein production on day 6 post infection by ELISA; type: functional, organism-based; settings: Human immunodeficiency virus 1, 3B, MT2, 144 h
[12] = tested on: Human immunodeficiency virus 1; assay: Antiviral activity against patient derived multidrug resistant HIV1 AD.MDR01; type: functional, organism-based
[13] = tested on: Human immunodeficiency virus; assay: Antiviral activity against pseudotyped HIV assessed as reduction in viral production; type: functional, organism-based
[14] = tested on: Human immunodeficiency virus; assay: Antiviral activity against pseudotyped HIV assessed as reduction in viral infectivity; type: functional, organism-based
[15] = tested on: Human immunodeficiency virus 1; assay: Antiviral activity against HIV1 3B; type: functional, organism-based
[16] = tested on: Human immunodeficiency virus 1; assay: as §2

Kd [2] | Ka [3] | Kdiss [4] | Kd [5] | SMILES | Activity [8] | other results
124 nM | 5.66 ×10⁴ /M.s | 2.26 ×10⁻³ /s | 62.2 nM | CN(C(=O)c1cnc2ccccc2c1)[C@@H](CCn1cc(C[C@@H](C(=O)N2CCC[C@H]2C(=O)N(C)[C@@H](Cc2ccccc2)C(=O)NCCCN)N(C)C(=O)c2cnc3ccccc3c2)nn1)C(=O)N1CCC[C@H]1C(=O)N(C)[C@@H](Cc1ccccc1)C(=O)NCCCN | 63% | Activity [1]: Active; Activity (Homo sapiens [6]): Active; Activity (Homo sapiens [7]): Active
132 nM | 6.49 ×10⁴ /M.s | 2.37 ×10⁻² /s | 497 nM | CCc1nc2ccccc2cc1C(=O)N(C)[C@@H](CCn1cc(C[C@@H](C(=O)N2CCC[C@H]2C(=O)N(C)[C@@H](Cc2ccccc2)C(=O)NCCCN)N(C)C(=O)c2cc3ccccc3nc2CC)nn1)C(=O)N1CCC[C@H]1C(=O)N(C)[C@@H](Cc1ccccc1)C(=O)NCCCN | 63% | Activity [9]: Toxic
183 nM | 6.74 ×10⁴ /M.s | 5.42 ×10⁻³ /s | 110 nM | CN(C(=O)c1cnc2ccccc2c1)[C@@H](CCn1cc(C[C@@H](C(=O)N2C[C@H](O)C[C@H]2C(=O)N(C)[C@@H](Cc2ccccc2)C(=O)NCCCN)N(C)C(=O)c2cnc3ccccc3c2)nn1)C(=O)N1C[C@H](O)C[C@H]1C(=O)N(C)[C@@H](Cc1ccccc1)C(=O)NCCCN | 63% | 
16800 nM | 1.69 ×10³ /M.s | 2.07 ×10⁻² /s | 19300 nM | CCc1nc2ccccc2cc1C(=O)N(C)[C@@H](CCn1cc(C[C@@H](C(=O)N2CCC[C@H]2C(=O)N(C)[C@@H](Cc2ccccc2)C(N)=O)N(C)C(=O)c2cc3ccccc3nc2CC)nn1)C(=O)N1CCC[C@H]1C(=O)N(C)[C@@H](Cc1ccccc1)C(N)=O |  | 
441 nM | 1.49 ×10⁴ /M.s | 6.8 ×10⁻³ /s | 583 nM | CCc1nc2ccccc2cc1C(=O)N(C)[C@@H](CCn1cc(C[C@@H](C(=O)N2C[C@H](O)C[C@H]2C(=O)N(C)[C@@H](Cc2ccccc2)C(=O)NCCCN)N(C)C(=O)c2cc3ccccc3nc2CC)nn1)C(=O)N1C[C@H](O)C[C@H]1C(=O)N(C)[C@@H](Cc1ccccc1)C(=O)NCCCN | 63% | 
 |  |  | 779000 nM | NC[C@@H]1O[C@H](O[C@H]2[C@@H](O)[C@H](O[C@@H]3[C@@H](O)[C@H](N)C[C@H](N)[C@H]3O[C@H]3O[C@H](CN)[C@@H](O)[C@H](O)[C@H]3N)O[C@@H]2CO)[C@H](N)[C@@H](O)[C@@H]1O [FRAMYCETIN] |  | Activity [16]: inactive

SMILES | Kd [2] | Ka [3] | Kdiss [4] | Kd [5] | Activity [8] | other results
CCc1nc2cc3ccccc3cc2cc1C(=O)N(C)[C@@H](CCn1cc(C[C@@H](C(=O)N2CCC[C@H]2C(=O)N(C)[C@@H](Cc2ccccc2)C(=O)NCCCN)N(C)C(=O)c2cc3cc4ccccc4cc3nc2CC)nn1)C(=O)N1CCC[C@H]1C(=O)N(C)[C@@H](Cc1ccccc1)C(=O)NCCCN | 130 nM | 1.9 ×10⁵ /M.s | 3 ×10⁻³ /s | 16 nM |  | Activity [10]: Dose-dependent effect; IC50 [11]: 4860 nM; Activity [12]: Active; Activity [13]: Active; Activity [14]: Active; Activity [15]: Active
CN(C(=O)c1cnc2ccccc2c1)[C@@H](CCn1cc(C[C@@H](C(=O)N2C[C@H](O)C[C@H]2C(=O)N(C)[C@@H](Cc2ccccc2)C(N)=O)N(C)C(=O)c2cnc3ccccc3c2)nn1)C(=O)N1C[C@H](O)C[C@H]1C(=O)N(C)[C@@H](Cc1ccccc1)C(N)=O |  | 4.09 ×10³ /M.s | 5.41 ×10⁻³ /s | 1470 nM |  | 
CCc1nc2cc3ccccc3cc2cc1C(=O)N[C@@H](C/C=C\C[C@H](NC(=O)c1cc2cc3ccccc3cc2nc1CC)C(=O)N1CCC[C@H]1C(=O)N[C@@H](Cc1ccccc1)C(=O)NCCCN)C(=O)N1CCC[C@H]1C(=O)N[C@@H](Cc1ccccc1)C(=O)NCCCN |  |  |  | 102 nM |  | Activity [10]: Dose-dependent effect; Activity [13]: Active; Activity [14]: Active
